In the library only some 2.5% were active in any assay of this set; here they are far more common.
MEKK2mut PB1 HTS – signal of MEK5 binding to mutant human MEKK2 PB1 domain; percent response, % at 10 µM; bead flow cytometry, Alexa488-MEK5 binding to MEKK2 mutant; AID 1530; 290,000 tested, 0.35% active; in the data active = percent response above about 24%, passing the limit was not always enough
Efflux pump inh – inhibitors of Candida antifungal efflux pumps expressed in yeast. S. cerevisiae Candida pump triplex, Nile Red efflux. inhibition, % at 10 µM. 330,000 tested, 0.44% active;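 active = plate passing quality check with inhibition over a set limit, or well fluorescence over plate mean plus 4 SD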;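 also: Nile Red retained in pooled yeast measured as flow cytometry median fluorescence; 0% = buffer negative control and 100% = Enniatin B positive control; higher means more Nile Red kept so more efflux inhibition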
ABCB1 block – inhibitors of human ABCB1 transporter, ABCG2 counter-screen | 190,000 tested, 0.067% active | inhibition, % at 6.6 µM | P08183 | AID 1326 | CCRF-Adr cells, JC-1 efflux, flow cytometry; in the data active = inhibition above about 40%;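 also: 0% = vehicle and 100% = reference inhibitor; higher value means more JC-1 retained so stronger ABCB1 efflux block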
Target sequence (P08183 whole entry, looked up): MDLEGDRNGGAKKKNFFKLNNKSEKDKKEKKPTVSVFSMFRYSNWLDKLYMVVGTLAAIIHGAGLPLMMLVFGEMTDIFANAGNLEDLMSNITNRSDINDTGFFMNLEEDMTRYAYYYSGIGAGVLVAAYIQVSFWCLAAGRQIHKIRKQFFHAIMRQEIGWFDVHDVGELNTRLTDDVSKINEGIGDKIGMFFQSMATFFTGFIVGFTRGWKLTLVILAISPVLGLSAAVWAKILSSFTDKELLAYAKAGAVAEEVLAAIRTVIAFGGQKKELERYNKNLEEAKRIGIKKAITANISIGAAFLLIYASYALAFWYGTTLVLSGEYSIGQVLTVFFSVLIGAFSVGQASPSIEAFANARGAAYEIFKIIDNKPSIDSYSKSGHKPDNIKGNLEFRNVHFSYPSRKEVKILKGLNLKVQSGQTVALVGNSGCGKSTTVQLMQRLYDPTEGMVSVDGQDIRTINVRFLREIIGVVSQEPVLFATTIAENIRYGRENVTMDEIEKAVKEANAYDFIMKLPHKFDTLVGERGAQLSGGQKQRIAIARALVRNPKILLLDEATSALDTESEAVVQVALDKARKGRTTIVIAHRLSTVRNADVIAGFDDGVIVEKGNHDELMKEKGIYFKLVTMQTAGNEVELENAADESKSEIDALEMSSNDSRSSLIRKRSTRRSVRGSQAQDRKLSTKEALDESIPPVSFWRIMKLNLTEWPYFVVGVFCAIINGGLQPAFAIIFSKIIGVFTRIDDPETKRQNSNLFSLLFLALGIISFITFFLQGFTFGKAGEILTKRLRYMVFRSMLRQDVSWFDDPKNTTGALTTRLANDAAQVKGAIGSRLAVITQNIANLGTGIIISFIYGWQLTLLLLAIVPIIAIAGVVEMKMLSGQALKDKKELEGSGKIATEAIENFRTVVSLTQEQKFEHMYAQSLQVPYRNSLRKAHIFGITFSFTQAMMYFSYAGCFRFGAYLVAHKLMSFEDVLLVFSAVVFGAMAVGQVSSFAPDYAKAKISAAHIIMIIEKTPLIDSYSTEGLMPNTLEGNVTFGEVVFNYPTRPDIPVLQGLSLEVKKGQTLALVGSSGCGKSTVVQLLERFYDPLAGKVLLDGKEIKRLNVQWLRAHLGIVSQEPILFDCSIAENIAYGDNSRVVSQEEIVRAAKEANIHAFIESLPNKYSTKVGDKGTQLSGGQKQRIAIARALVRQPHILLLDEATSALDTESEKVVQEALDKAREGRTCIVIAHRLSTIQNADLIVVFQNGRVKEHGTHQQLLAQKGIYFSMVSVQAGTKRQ
ABCG2 inh – inhibitors of human ABCG2 transporter, ABCB1 counter-screen. Q9UNQ0. inhibition, % at 6.6 µM. 190,000 tested, 0.1% active. IgMXP3 cells, JC-1 efflux, flow cytometry. AID 1325;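 active = inhibition above 80%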;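 also: 0% = DMSO and 100% = nicardipine control wells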
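Assay system – ABCG2 IgMXP3 and barcoded ABCB1 CCRF-Adr cell mix · Input – 3 million cells/mL in well · Reagent – JC-1 fluorescent substrate · Compound – single test compound dose, 6.6 µM final · Timing – 10 min exposure at 25 °C with rotation, no wash · Detection – flow cytometry of retained JC-1 fluorescence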
MEKK3 PB1 HTS – MEKK3-MEK5 PB1 interaction, increase or decrease; bead-based flow cytometry, Alexa488-MEK5 binding to MEKK3; actives lie on both sides; 0 = blocked by unlabeled MEK5, 100 = vehicle; binding response (% of control), % at 10 µM; 290,000 tested, 1.4% active;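 active = binding response more than 3 SD above or below the average of its plate-row segment, actives on both sides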;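 also: Alexa488 bead fluorescence after subtracting the streptavidin-only scavenger bead signal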
MEKK2wt PB1 HTS – raises or lowers MEK5 binding to wildtype human MEKK2 PB1 domain; Q9Y2U5; bead flow cytometry, Alexa488-MEK5 binding to MEKK2 WT; actives lie on both sides; binding response (% of control), % at 10 µM; 290,000 tested, 1.1% active; AID 1531; in the data active = binding response below about 67% or above about 130%
Active calls of the source: *; . = no result given; + = active, no number; ! = not active in a repeat; [ ] = dose if it differs, or a comment.

SMILES | MEKK2mut PB1 HTS | Efflux pump inh | ABCB1 block | ABCG2 inh | MEKK3 PB1 HTS | MEKK2wt PB1 HTS
CCCCC(CC)CNC(=O)CN1C(=O)NC2(CCc3ccccc32)C1=O (stereo not drawn) | 2 | 0 | . | . | 100 | 106
CCn1nnc(NC(=O)COc2ccc([N+](=O)[O-])cc2)n1 | 0 | 0 | . | . | 95 | 99
CC(=O)Nc1ccc(S(=O)(=O)N2C(C)CCCC2C)cc1 (stereo not drawn) | 5 | 0 | . | . | 103 | 101
CCC1CCCCN1CCCNC(=O)c1ccc2c(c1)c(C)c(C)n2CC (stereo not drawn) | 20 | 0 | . | . | 101 | 50*
Cc1ccc(S(=O)(=O)c2ccccc2)cc1S(=O)(=O)N1CCOCC1 | 2 | 0 | 1 | 7 | 105 | 92
CC(C)CSC1=NSC2=NC(=O)/C(=C\c3coc4ccccc4c3=O)C(=N)N12 | 6 | 0 | 134* | + | 104 | 93
O=C(N/C=C/c1ccco1)Nc1cccc(Cl)c1 | 45 | 0 | . | . | 127 | 22*
Cc1cccnc1NC(=S)Nc1ccc(Br)cc1Cl | -4 | 0 | 1 | 17 | 85 | 90
COc1cccc(CN2CCNC(=O)C2CC(=O)NCCOc2cccnc2)c1 (stereo not drawn) | -7 | 0 | 0 | 2 | 98 | 85
Cc1cccc(CC(=O)NCCS(=O)(=O)N2CCN(c3cccc(Cl)c3)CC2)c1 | . | 0 | . | . | . | .
Cc1ccc(S(=O)(=O)NCCNC(=O)CN2CCCC2)cc1 | -5 | 0 | 1 | 2 | 93 | 96
Cc1ccc(-n2nc3c(c2NC(=O)c2ccc4c(c2)OCO4)CS(=O)(=O)C3)cc1 | -18 | 0 | . | . | 2.0*[inhibitor] | 0.0*[inhibitor]
O=C(NNC(=O)C1COc2ccccc2O1)c1ccccc1 (stereo not drawn) | 8 | 0 | 0 | 0 | 101 | 102
Cc1occc1-c1nnc(SCC(=O)N2CCCC(C)C2)o1 (stereo not drawn) | . | 0 | . | . | . | .
CCN1CCCC1CNC(=O)c1ccc2c(c1)NC(=O)/C(=C\c1ccc(C)cc1)S2 (stereo not drawn) | 43* | 0 | . | . | 106 | 194*
COc1cc(OC)cc(C(=O)N[C@H](C(=O)Nc2nc(-c3ccc(OC)c(OC)c3)cs2)C(C)C)c1 | -3 | 0 | . | . | 102 | 98
Clc1ccc2c(N/N=C/c3cccc(Br)c3)ccnc2c1 | 1 | 0 | 0 | -4 | 88 | 121
COc1ccc(/C=C2\Sc3ccc(C(=O)NCCN4CCCCCC4)cc3N(C)C2=O)cc1 | 54* | 0 | . | . | 108 | 203*
Cc1ccc(S(=O)(=O)NCCN=Cc2ccc(N(C)C)cc2)cc1 | -1 | 0 | . | . | 99 | 61*[inhibitor]
CCn1c(N2CCN(CC(=O)c3ccc(OC)cc3)CC2)nc2ccccc21 | -18 | . | 2 | 10 | 2.0*[inhibitor] | 2.0*[inhibitor]
COc1ccccc1CCNC(=O)C(=O)NCC1OCCN1S(=O)(=O)c1ccc(Br)cc1 (stereo not drawn) | -1 | 0 | 3 | 18 | 89 | 87
O=C(CCn1c(=O)[nH]c2ccsc2c1=O)N1CC(=O)N(CCc2ccccc2)C(=O)C1 | -9 | 0 | 0 | 1 | 74*[inhibitor] | 81
Cc1cc(N)c2cc(NC(=O)/C=C/c3ccccc3Cl)ccc2n1 | 117* | 0 | . | . | 104 | 252*
COc1cccc(CCN2CCC(CNS(=O)(=O)c3cc(-c4cc(C)no4)ccc3C)CC2)c1 | 23 | 0 | . | . | 103 | 140*
CCCCn1c(N)c(N(CC)C(=O)c2c(C)noc2C)c(=O)[nH]c1=O | . | 0 | . | . | . | .
SMILES | MEKK2mut PB1 HTS | Efflux pump inh | ABCB1 block | ABCG2 inh | MEKK3 PB1 HTS | MEKK2wt PB1 HTS
Cc1ncc([N+](=O)[O-])n1CCN1C(=O)c2ccccc2C1=O | 6 | 0 | . | . | 97 | 100
COc1cc(C2C(C(=O)OC(C)C)=C(C)Nc3[nH]c(=O)[nH]c(=O)c32)ccc1O (stereo not drawn) | -16 | 0 | -2 | -5 | 61*[inhibitor] | 70*[inhibitor]
CC(=O)Nc1ccc(-c2nc3cc(Cl)ccc3o2)cc1 | 4 | 0 | . | . | 106 | 105
COC(=O)C1=C(C)N(Cc2ccccc2)C(=NCc2cccc(C(F)(F)F)c2)N[C@H]1c1cccc(C(F)(F)F)c1 | . | 0 | . | . | . | .
CCc1ccc2nc3sc(C(=O)N4CCc5ccccc54)c(N)c3cc2c1 | 59* | 0 | 4 | 3 | 103 | 87
CCC(NC(=O)c1cc(COc2c(F)cccc2F)on1)c1ccncc1 (stereo not drawn) | 5 | 0 | . | . | 107 | 104
COc1ccc(/C=C(/NC(=O)c2ccccc2)C(=O)N2CCOCC2)cc1OC | 3 | 0 | . | . | 98 | 97
CSc1ncccc1C(=O)Nc1nc2ccc(Oc3ccccc3)cc2s1 | -1 | 0 | 0 | -1 | 90 | 97
Cc1ccc(-c2nc3ncccn3c2NC2CCCC2)o1 | 4 | 0 | 1 | 7 | 101 | 102
O=[N+]([O-])c1ccc(N/N=C/c2sc(N3CCOCC3)nc2-c2ccccc2)c(S(=O)(=O)Nc2ccccc2Cl)c1 | 63* | . | 8 | 2 | 91 | .
CCCN1CCc2c(sc(NC(=O)c3ccc(S(=O)(=O)N4CCN(C(=O)OCC)CC4)cc3)c2C(N)=O)C1 | 4 | 0 | . | . | 102 | 4.0*
O=C(COC(=O)c1ccncc1)Nc1cc(Cl)ccc1Cl | 6 | 0 | 0 | 4 | 103 | 107
COC(=O)c1ccccc1NC(=O)C1CC(=O)N(c2ccc(F)cc2)C1 (stereo not drawn) | -6 | 0 | 1 | 6 | 99 | 98
CCOC(=O)Cc1csc(NC(=O)c2c(O)c3c(n(CC(C)C)c2=O)CCCC3)n1 | 2 | 0 | . | . | 100 | -3.0*
CC1CCN(CCNC(=O)c2ccc3c(=O)n(Cc4ccc(Cl)cc4)c(=S)[nH]c3c2)CC1 | 39* | 0 | . | . | 101 | 175*
CN1\C(=C/C=C/C=C/C=[N+](C)C)C(C)(C)c2ccccc21 | -23 | . | 1 | 0 | 89 | -3.0*
Oc1oc(-c2cccc3ccccc23)nc1/C=N/c1nccs1 | 1 | 0 | 0 | -1 | 130* | 104
c1ccc(CCNc2nc(-c3ccccn3)nc3ccccc23)cc1 | -1 | 0 | . | . | 95 | 101
O=C1NN(c2cccc(Br)c2)C(=O)/C1=C/c1ccc(-c2cc([N+](=O)[O-])ccc2O)o1 | -15 | 0 | . | . | 36*[inhibitor] | 29*[inhibitor]
COc1ccc(CNC(=S)Nc2ccc3nc(N4CCOCC4)cc(C)c3c2)cc1 | 10 | 0 | 0 | 1 | 104 | 108
COc1cc(C2C(C#N)=C(C)NC(C)=C2C#N)cc(OC)c1OC | 1 | 0 | 1 | 3 | 108 | 104
Clc1ccc2c(N/N=C/c3ccccc3Br)ccnc2c1 | -2 | -2 | 0 | 10 | 70*[inhibitor] | 85
CC(C)=CCC12Oc3cc(O)ccc3C1(O)Oc1cc(O)c([C@H]3C=C(C)CC(c4ccc(O)cc4O)[C@H]3C(=O)c3ccc(O)cc3O)c(O)c1C2=O (stereo partly drawn) | -1 | 0 | . | . | 97 | 88
Cc1c(C#N)c(NC(=O)C(C)C)n(Cc2ccccc2)c1C | -6 | 0 | 1 | -1 | 97 | 100

From PubChem BioAssay
